# Test results: ChEMBL document CHEMBL4339255, “Dimeric Pyranonaphthoquinone Glycosides with Anti-HIV and Cytotoxic Activities from a Soil-Derived Streptomyces” (J Nat Prod, 2019)
# Legend:
# [1] = Toxicity in human C8166 cells assessed as reduction in cell viability incubated for 72 hrs by MTT assay; assay type: cell-based
# [2] = tested on: Human immunodeficiency virus 1; assay: Antiviral activity against HIV1 3B infected in human C8166 cells assessed as inhibition of syncytial cell formation incubated for 72 hrs; assay type: functional, organism-based; details: Human immunodeficiency virus 1, 3B, C8166, 72 h
# [3] = Therapeutic index, ratio of CC50 for toxicity in C8166 cells to EC50 for antiviral activity against HIV1 3B infected in human C8166 cells; assay type: cell-based; details: read-out: Ratio CC50/EC50
# HL-60 = assay: Cytotoxicity in human HL60 cells assessed as reduction in cell viability incubated for 72 hrs by MTS assay; assay type: functional, cell-based; details: HL-60, 72 h
# Method in brief: (§1)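 Cells plated at 5 × 10^3 per well, left 24 h, then given a range of sample concentrations from DMSO solutions, in triplicate; DMSO-only negative controls, paclitaxel and cisplatin positive controls. After 72 h exposure, MTS added for 2 h at 37 °C, absorbance read at 492 nm, IC50 by the Reed and Muench method.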
# MCF7 = assay: Cytotoxicity in human MCF7 cells assessed as reduction in cell viability incubated for 72 hrs by MTS assay; assay type: functional, cell-based; details: MCF7, 72 h; method in brief: as §1
Compound,CC50 at 72 h [1],EC50 [2],selectivity ratio [3],IC50 (HL-60),IC50 (MCF7)
Nc1ccn([C@@H]2CS[C@H](CO)O2)c(=O)n1 [LAMIVUDINE],> 1000 µM,0.3 µM,> 2910,–,–
COC(=O)C[C@H]1C[C@@]2(S[C@@]34C[C@H](CCO[C@H]5O[C@@H](C(=O)OC)[C@H](O)[C@@H](O)[C@@H]5O)O[C@@H](C)[C@@]3(O)C(=O)c3c(O)cccc3C4=O)C(=O)c3cccc(O)c3C(=O)[C@]2(O)[C@H](C)O1,36.4 µM,8.6 µM,4.2,14.9 µM,3.4 µM
COC(=O)C[C@H]1C[C@@]2(S[C@@]34C[C@H](CCO[C@H]5O[C@@H](C(=O)O)[C@H](O)[C@@H](O)[C@@H]5O)O[C@@H](C)[C@@]3(O)C(=O)c3c(O)cccc3C4=O)C(=O)c3cccc(O)c3C(=O)[C@]2(O)[C@H](C)O1,56.4 µM,9.6 µM,5.9,–,–
CC(=O)O[C@H]1C(=O)[C@@]2(C)[C@H]([C@H](OC(=O)c3ccccc3)[C@]3(O)C[C@H](OC(=O)[C@H](O)[C@@H](NC(=O)c4ccccc4)c4ccccc4)C(C)=C1C3(C)C)[C@]1(OC(C)=O)CO[C@@H]1C[C@@H]2O [PACLITAXEL],–,–,–,< 0.008 µM,< 0.008 µM
COC(=O)C[C@H]1C[C@@]2(S[C@@]34C[C@H](CC(=O)O[C@H]5OC(C(=O)O)=C[C@@H](O)[C@@H]5O)O[C@@H](C)[C@@]3(O)C(=O)c3c(O)cccc3C4=O)C(=O)c3cccc(O)c3C(=O)[C@]2(O)[C@H](C)O1,63.7 µM,2.8 µM,22.5,9.9 µM,1.4 µM
COC(=O)C[C@H]1C[C@@]2(S[C@@]34C[C@H](CC(=O)OC)O[C@@H](C)[C@@]3(O)C(=O)c3c(O[C@H]5O[C@@H](C(=O)O)[C@H](O)[C@@H](O)[C@@H]5O)cccc3C4=O)C(=O)c3cccc(O)c3C(=O)[C@]2(O)[C@H](C)O1,> 100 µM,44.7 µM,> 2.2,–,–
COC(=O)C[C@H]1C[C@@]2(S[C@@]34C[C@H](CC(=O)O[C@H]5O[C@@H](C(=O)OC)[C@H](O)[C@@H](O)[C@@H]5O)O[C@@H](C)[C@@]3(O)C(=O)c3c(O)cccc3C4=O)C(=O)c3cccc(O)c3C(=O)[C@]2(O)[C@H](C)O1,–,–,–,16.1 µM,3.4 µM
COC(=O)C[C@H]1C[C@@]2(S[C@@]34C[C@H](CC(=O)O[C@H]5O[C@@H](C(=O)O)[C@H](O)[C@@H](O)[C@@H]5O)O[C@@H](C)[C@@]3(O)C(=O)c3c(O)cccc3C4=O)C(=O)c3cccc(O)c3C(=O)[C@]2(O)[C@H](C)O1,52 µM,9.6 µM,5.4,–,–
